Substitutions are numbered along the chain they refer to. Values after ≈ are worked out from the molar mass of the structure shown. Active and inactive are the calls of the source. No cut-off for these calls is given here.
Legend:
[1] = target: Cell division protein FtsZ (Staphylococcus aureus, UniProt P0A031, E185A); assay: Binding affinity to Staphylococcus aureus FtsZ E185A mutant expressed in Escherichia coli BL21 (DE3) at 25 degC by fluorescence anisotropy assay
In short: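 Purified SaFtsZ mutant protein (0–25 μM) mixed with 5 μM compound in 50 mM Tris·HCl pH 7.4, 50 mM KCl, 2 mM magnesium acetate. After 5 min at 25 °C, steady-state fluorescence anisotropy read at excitation 245 / emission 318 nm, G-factor corrected, triplicate. Kd from nonlinear least-squares fit.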

[2] = test system: T1, Cell division protein FtsZ (Staphylococcus aureus), P0A031 [G196A]; assay: Binding affinity to Staphylococcus aureus FtsZ G196A mutant self-polymerization at 20 ug/mL by microtiter plate-based light scattering assay
T1 sequence (whole entry): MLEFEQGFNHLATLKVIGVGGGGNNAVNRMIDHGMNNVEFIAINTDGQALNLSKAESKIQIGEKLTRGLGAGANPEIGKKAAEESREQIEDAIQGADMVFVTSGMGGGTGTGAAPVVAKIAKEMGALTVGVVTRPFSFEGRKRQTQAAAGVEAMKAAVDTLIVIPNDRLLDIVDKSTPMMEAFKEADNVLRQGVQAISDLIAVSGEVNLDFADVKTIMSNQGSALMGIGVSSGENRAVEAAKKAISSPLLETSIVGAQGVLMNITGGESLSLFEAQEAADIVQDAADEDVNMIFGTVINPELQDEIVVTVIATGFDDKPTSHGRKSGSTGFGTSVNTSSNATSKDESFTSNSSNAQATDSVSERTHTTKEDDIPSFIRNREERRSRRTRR

[3] = target: T2, Cell division protein FtsZ (Staphylococcus aureus) (UniProt P0A031); assay: Stimulation of Staphylococcus aureus FtsZ assembly and bundling at 20 ug/mL by transmission electron microscopy
T2 sequence (whole entry): T1 sequence (whole entry) with A196G
In short: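 SaFtsZ polymerized with 20 μg/mL compound under light-scattering assay conditions (10 μM protein, 1 mM GTP, 1 mM CaCl2, pH 7.4). Reaction diluted 1:10 in polymerization buffer, applied to glow-discharged Formvar/carbon grids, negatively stained with 1% phosphotungstic acid for 1 min, and imaged by TEM at 80 kV.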

[4] = target: Tubulin beta chain (Sus scrofa) (UniProt P02554); assay: Effect on MAP-rich pig beta-tubulin polymerization at 40 ug/mL by microtiter plate-based light scattering assay
In short: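 MAP-rich porcine tubulin (70% β-tubulin, 30% MAPs) at 2 mg/mL with 1 mM GTP. Buffer was 80 mM PIPES·NaOH pH 7.0, 2 mM MgCl₂, 1 mM EGTA. Light scattering was followed as A340 continuously at 37 °C for 60 min, against a DMSO vehicle.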

[5] = test system: Staphylococcus aureus; assay: Antimicrobial activity against methicillin-resistant Staphylococcus aureus Mu3 incubated for 24 hrs by broth microdilution method; type: functional; settings: Mu3, 24 h
[6] = test system: Staphylococcus aureus; assay: microbe, parasite or virus in culture; type: functional; settings: ATCC 33591, 24 h
[7] = test system: Streptococcus pyogenes; assay: Antimicrobial activity against Streptococcus pyogenes Strep A ATCC 19615 incubated for 24 hrs by broth microdilution method; type: functional; settings: Strep A ATCC 19615, 24 h
In short: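 CLSI broth microdilution. Log-phase bacteria at 10⁵ CFU/mL were exposed to 2-fold serial dilutions (64 to 0.016 μg/mL) in cation-adjusted Mueller-Hinton broth, 5% defibrinated sheep blood added for Streptococcus. Incubated aerobically 24 h at 37 °C. Growth read as OD600; MIC taken as the lowest concentration giving 90% growth inhibition.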

[8] = target: Cell division protein FtsZ (Staphylococcus aureus, UniProt P0A031, G196A); assay: Binding affinity to Staphylococcus aureus FtsZ G196A mutant expressed in Escherichia coli BL21 (DE3) at 25 degC by fluorescence anisotropy assay
[9] = Binding affinity to Enterococcus faecalis FtsZ at 25 degC by fluorescence anisotropy assay; settings: read-out: Kd
[10] = target: T3, Cell division protein FtsZ (Escherichia coli K-12) (UniProt P0A9A6); assay: Stimulation of Escherichia coli FtsZ self-polymerization by microtiter plate-based light scattering assay
T3 sequence (whole entry): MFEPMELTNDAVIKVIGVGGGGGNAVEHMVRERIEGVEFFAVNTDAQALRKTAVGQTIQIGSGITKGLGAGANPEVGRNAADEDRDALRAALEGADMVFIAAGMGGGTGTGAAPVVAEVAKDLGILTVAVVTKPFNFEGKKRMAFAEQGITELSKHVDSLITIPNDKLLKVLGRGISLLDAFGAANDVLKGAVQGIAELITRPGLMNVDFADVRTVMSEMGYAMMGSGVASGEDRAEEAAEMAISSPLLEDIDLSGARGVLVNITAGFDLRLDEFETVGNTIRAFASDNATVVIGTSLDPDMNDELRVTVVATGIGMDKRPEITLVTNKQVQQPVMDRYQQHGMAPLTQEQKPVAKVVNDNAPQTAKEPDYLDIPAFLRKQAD

[11] = test system: Staphylococcus aureus; assay: Antimicrobial effect against methicillin-sensitive Staphylococcus aureus 8325-4 assessed as changes in MIC measured after 12 incubation cycles by stepwise broth microdilution method relative to initial compound MIC; type: functional, organism-based
In short: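 Stepwise resistance selection. S. aureus 8325-4 at 10⁵ CFU/mL was inoculated into 2-fold increasing compound concentrations and incubated 24 h at 37 °C. Aliquots from the well with the highest concentration still showing growth (2-fold below MIC) seeded a new serial 2-fold dilution plate. This was repeated for multiple cycles, with MIC determined each cycle.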

Sequence of Tubulin beta chain (Sus scrofa) (P02554 whole entry): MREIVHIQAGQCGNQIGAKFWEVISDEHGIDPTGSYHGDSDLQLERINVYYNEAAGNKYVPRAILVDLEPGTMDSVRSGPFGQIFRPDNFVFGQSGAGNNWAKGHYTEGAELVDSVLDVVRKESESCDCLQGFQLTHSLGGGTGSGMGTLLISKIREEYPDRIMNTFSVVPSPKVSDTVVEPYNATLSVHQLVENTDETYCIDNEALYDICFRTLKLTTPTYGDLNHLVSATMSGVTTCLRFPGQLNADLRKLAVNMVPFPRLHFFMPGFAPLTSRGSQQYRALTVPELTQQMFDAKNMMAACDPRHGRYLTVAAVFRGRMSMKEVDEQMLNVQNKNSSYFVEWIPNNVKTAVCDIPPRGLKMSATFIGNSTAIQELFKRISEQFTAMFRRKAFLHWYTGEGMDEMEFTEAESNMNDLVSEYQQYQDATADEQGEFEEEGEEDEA

Q: Which Kd [1] does the source give for `CC(C)(C)c1ccc(-c2cccc(CNC(=N)N)c2)cc1` here?
A: Its Kd is 38.3 µM.

Q: And the Activity [2]?
A: Its Activity is “Active”.

Q: What about the Activity [3] of the same compound?
A: Its Activity is “Active”.

Q: What about the Activity [4] of the same compound?
A: The Activity was “inactive”.

Q: What about the MIC [5] of the same compound?
A: Its MIC is 1 µg/mL (≈ 3.55 µM).

Q: What about the MIC [6] of the same compound?
A: The MIC was 1 µg/mL (≈ 3.55 µM).

Q: What about the MIC [7] of the same compound?
A: The MIC was 2 µg/mL (≈ 7.11 µM).

Q: And the Kd [8]?
A: The Kd was 5 µM.

Q: What about the Kd [9] of the same compound?
A: Its Kd is 21.8 µM.

Q: And the Activity [10]?
A: Its Activity is “Dose-dependent effect”.

Q: And the Activity [11]?
A: Its Activity is “Active”.

Reference: ChEMBL document CHEMBL2176974, “A bactericidal guanidinomethyl biaryl that alters the dynamics of bacterial FtsZ polymerization” (J Med Chem, 2012)
